The source of these data is ChEMBL document CHEMBL1126759, “Potent HIV protease inhibitors: the development of tetrahydrofuranylglycines as novel P2-ligands and pyrazine amides as P3-ligands” (J Med Chem, 1993).

In test [1] the target is Human immunodeficiency virus type 1 protease (Human immunodeficiency virus 1, UniProt Q72874). In words: Tested for inhibitory concentration against HIV-1 protease.
In test [2] the target is Human immunodeficiency virus type 1 protease (Human immunodeficiency virus 1) (UniProt Q72874). Briefly: Tested for inhibitory concentration against spread of HIV-1 in MT-4 human T-lymphoid cells infected with IIIb isolate. Type of test: functional, cell-based. A digest of the protocol:
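MT-4 cells grown in RPMI-1640 with 10% inactivated FBS, 4 mM glutamine and penicillin/streptomycin at 37 °C under CO2. Cells were pretreated 24 h with serially diluted compound (DMSO stock), then infected at 250 000 cells/mL, MOI 0.01. Compound was refreshed every 2–3 days. CIC was read by anti-HIV-1 immunofluorescence (complete block of spread, 7–24 days) or p24 ELISA (>95% reduction).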

The target in test [3] is Human immunodeficiency virus type 2 pol protein (Human immunodeficiency virus 2, UniProt P88142). In words: Tested for inhibitory concentration against HIV-2 protease. Format: functional. A digest of the protocol:
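HIV-2 protease (ROD) purified the same way as HIV-1 protease, which was bacterially expressed; value reported as IC50.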

Human immunodeficiency virus type 2 pol protein, sequence (P88142 whole entry): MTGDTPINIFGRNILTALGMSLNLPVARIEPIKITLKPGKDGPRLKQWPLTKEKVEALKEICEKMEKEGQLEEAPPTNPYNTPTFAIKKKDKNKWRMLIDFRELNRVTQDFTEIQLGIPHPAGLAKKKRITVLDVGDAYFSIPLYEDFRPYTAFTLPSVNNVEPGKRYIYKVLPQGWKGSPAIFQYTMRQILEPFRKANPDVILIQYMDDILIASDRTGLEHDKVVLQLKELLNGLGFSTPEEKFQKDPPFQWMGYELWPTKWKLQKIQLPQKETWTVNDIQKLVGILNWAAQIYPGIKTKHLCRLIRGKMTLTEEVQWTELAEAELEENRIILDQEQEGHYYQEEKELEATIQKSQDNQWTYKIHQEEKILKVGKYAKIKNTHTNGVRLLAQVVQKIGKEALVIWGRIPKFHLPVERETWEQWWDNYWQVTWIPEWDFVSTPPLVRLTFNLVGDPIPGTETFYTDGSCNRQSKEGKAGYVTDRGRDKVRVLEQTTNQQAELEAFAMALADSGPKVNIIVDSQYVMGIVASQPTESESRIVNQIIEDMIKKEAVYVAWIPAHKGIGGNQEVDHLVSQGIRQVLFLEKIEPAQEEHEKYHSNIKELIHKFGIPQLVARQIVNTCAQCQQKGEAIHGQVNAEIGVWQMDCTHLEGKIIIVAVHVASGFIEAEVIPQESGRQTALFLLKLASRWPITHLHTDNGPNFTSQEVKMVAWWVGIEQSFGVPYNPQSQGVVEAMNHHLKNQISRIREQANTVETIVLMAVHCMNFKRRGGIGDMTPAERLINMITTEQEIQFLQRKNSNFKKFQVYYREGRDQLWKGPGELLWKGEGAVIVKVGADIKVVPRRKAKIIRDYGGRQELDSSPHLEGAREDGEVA

`CC(C)(C)NC(=O)[C@@H]1C[C@@H]2CCCC[C@@H]2CN1C[C@@H](O)[C@H](Cc1ccccc1)NC(=O)[C@@H](NC(=O)c1cnccn1)[C@H]1CCOC1` showed an IC50 in test [1] of 2.83 nM. `CC(C)(C)NC(=O)[C@@H]1C[C@@H]2CCCC[C@@H]2CN1C[C@@H](O)[C@H](Cc1ccccc1)NC(=O)[C@@H](NC(=O)c1ccc2ccccc2n1)[C@@H]1CCS(=O)(=O)C1` had an IC50 in test [1] of 39 nM. For the compound `CC(C)(C)NC(=O)[C@@H]1C[C@@H]2CCCC[C@@H]2CN1C[C@@H](O)[C@H](Cc1ccccc1)NC(=O)[C@H](CC(N)=O)NC(=O)c1ccc2ccccc2n1`, in test [2], the IC95 is 22 nM. Also, the IC50 in test [3] amounted to 0.5 nM. `CC(C)[C@H](NC(=O)c1cc(=O)c2ccccc2o1)C(=O)N[C@@H](Cc1ccccc1)[C@H](O)CN1C[C@H]2CCCC[C@H]2C[C@H]1C(=O)NC(C)(C)C` yielded a 95% effect concentration (IC95) in test [2] of 25 nM. The compound also showed an IC50 in test [1] of 0.15 nM. In test [2], `CC(C)(C)NC(=O)[C@@H]1C[C@@H]2CCCC[C@@H]2CN1C[C@@H](O)[C@H](Cc1ccccc1)NC(=O)[C@@H](NC(=O)c1ccc2ccccc2n1)[C@H]1CCSC1` registered an IC95 of 50 nM. In test [1], this compound showed a half-inhibitory concentration (IC50) of 0.6 nM. In the case of `CC(C)[C@H](NC(=O)c1cnc2ccccc2n1)C(=O)N[C@@H](Cc1ccccc1)[C@H](O)CN1C[C@H]2CCCC[C@H]2C[C@H]1C(=O)NC(C)(C)C`, the IC50 in test [1] was found to be 0.39 nM. In test [2], `CC(C)(C)NC(=O)[C@@H]1C[C@@H]2CCCC[C@@H]2CN1C[C@@H](O)[C@H](Cc1ccccc1)NC(=O)[C@@H](NC(=O)c1cc(=O)c2ccccc2o1)[C@H]1CCOC1` registered an IC95 of 25 nM. The same compound gave a concentration for half-maximal inhibition (IC50) in test [1] of 0.11 nM. In turn, `CC(C)(C)NC(=O)[C@@H]1C[C@@H]2CCCC[C@@H]2CN1C[C@@H](O)[C@H](Cc1ccccc1)NC(=O)[C@@H](NC(=O)c1cnc2ccccc2n1)[C@H]1CCOC1` registered an IC95 in test [2] of 12 nM. In addition, the IC50 in test [1] is 0.12 nM. In test [2], `CC(C)(C)NC(=O)[C@@H]1C[C@@H]2CCCC[C@@H]2CN1C[C@@H](O)[C@H](Cc1ccccc1)NC(=O)[C@@H](NC(=O)c1ccc2ccccc2n1)[C@@H]1CCOC1` registered an IC95 of 100 nM. In test [1], this compound displayed an IC50 of 5.4 nM. As for `CC(C)(C)NC(=O)[C@@H]1C[C@@H]2CCCC[C@@H]2CN1C[C@@H](O)[C@H](Cc1ccccc1)NC(=O)[C@@H](NC(=O)c1ccc2ccccc2n1)C1CCCC1`, the IC50 in test [1] amounted to 2.6 nM. The compound `COC(=O)c1nc(Cl)c(N[C@H](C(=O)N[C@@H](Cc2ccccc2)[C@H](O)CN2C[C@H]3CCCC[C@H]3C[C@H]2C(=O)NC(C)(C)C)[C@H]2CCOC2)nc1N` displayed a 95% effect concentration (IC95) in test [2] of 3 nM. The IC50 stood at 0.16 nM in test [1] and 24.9 nM in test [3]. On the same counts, the results for `CN1CCN(c2ncc(C(=O)N[C@H](C(=O)N[C@@H](Cc3ccccc3)[C@H](O)CN3C[C@H]4CCCC[C@H]4C[C@H]3C(=O)NC(C)(C)C)[C@H]3CCOC3)nc2Cl)CC1` are 12 nM, 0.071 nM and 0.18 nM. As to `CC(C)(C)NC(=O)[C@@H]1C[C@@H]2CCCC[C@@H]2CN1C[C@@H](O)[C@H](Cc1ccccc1)NC(=O)[C@@H](NC(=O)c1ccc2ccccc2n1)C1CCOCC1`, the IC50 in test [1] is 67.9 nM.

The compound `CN(C)c1nc(N)c(C(=O)N[C@H](C(=O)N[C@@H](Cc2ccccc2)[C@H](O)CN2C[C@H]3CCCC[C@H]3C[C@H]2C(=O)NC(C)(C)C)[C@H]2CCOC2)nc1Cl` showed an IC95 in test [2] of 25 nM. The compound also returned a concentration for half-maximal inhibition (IC50) in test [1] of 0.24 nM. `CC(C)(C)NC(=O)[C@@H]1C[C@@H]2CCCC[C@@H]2CN1C[C@@H](O)[C@H](Cc1ccccc1)NC(=O)[C@@H](NC(=O)c1ccc2ccccc2n1)[C@@H]1CCSC1` returned a concentration for an effect of 95% (IC95) in test [2] greater than 200 nM. In test [1], the IC50 was 3.3 nM. In test [1], `CC(C)(C)NC(=O)[C@@H]1C[C@@H]2CCCC[C@@H]2CN1C[C@@H](O)[C@H](Cc1ccccc1)NC(=O)[C@@H](NC(=O)c1ccc2ccccc2n1)[C@H]1CCS(=O)(=O)C1` came in with an IC50 of 0.5 nM. Regarding `CN(C)c1ncc(C(=O)N[C@H](C(=O)N[C@@H](Cc2ccccc2)[C@H](O)CN2C[C@H]3CCCC[C@H]3C[C@H]2C(=O)NC(C)(C)C)[C@H]2CCOC2)nc1Cl`, the IC95 in test [2] was determined as 12 nM. This compound had a concentration for half-maximal inhibition (IC50) in test [1] of 0.06 nM. For the compound `CC(C)(C)NC(=O)[C@@H]1C[C@@H]2CCCC[C@@H]2CN1C[C@@H](O)[C@H](Cc1ccccc1)NC(=O)[C@@H](NC(=O)c1ccc2ccccc2n1)C1CCOC1` (stereo partly specified), the IC95 in test [2] stood at 8 nM. Moreover, the IC50 came out at 0.054 nM in test [1] and 0.24 nM in test [3]. As for `CC(C)[C@H](NC(=O)c1ccc2ccccc2n1)C(=O)N[C@@H](Cc1ccccc1)[C@H](O)CN1C[C@H]2CCCC[C@H]2C[C@H]1C(=O)NC(C)(C)C`, in test [2], the IC95 was 100 nM. Also, the IC50 in test [1] came out at 0.7 nM; in test [3] it was 3.2 nM.

For orientation: IC50 means the concentration that inhibits the measured activity by half. The term IC95 denotes the concentration at which the effect reaches the 95% level.
